Experimental data reported in ChEMBL document CHEMBL4715736, “Identification of anticancer agents based on the thieno[2,3-b]pyridine and 1H-pyrazole molecular scaffolds” (2016).

Tested on: NCI-H322M
Assay: Growth inhibition of human NCI-H322M cells assessed as cell growth at 0.01 uM incubated for 48 hrs by sulforhodamine B assay relative to control
Assay type: functional
Details: read-out: Activity

| Compound | growth at 0.01 µM |
| --- | --- |
| CCc1ccccc1NC(=O)c1sc2nc3c(cc2c1N)C(=O)CCC3 | 97% |

Tested on: NCI-H460
Assay: Growth inhibition of human NCI-H460 cells assessed as cell growth at 0.01 uM incubated for 48 hrs by sulforhodamine B assay relative to control
Assay type: functional
Details: read-out: Activity

| Compound | growth at 0.01 µM |
| --- | --- |
| CCc1ccccc1NC(=O)c1sc2nc3c(cc2c1N)C(=O)CCC3 | 100% |

Tested on: SW-620
Assay: Growth inhibition of human SW-620 cells assessed as cell growth at 0.01 uM incubated for 48 hrs by sulforhodamine B assay relative to control
Assay type: functional
Details: read-out: Activity

| Compound | growth at 0.01 µM |
| --- | --- |
| CCc1ccccc1NC(=O)c1sc2nc3c(cc2c1N)C(=O)CCC3 | 96% |

Tested on: SNB-19
Assay: Growth inhibition of human SNB-19 cells assessed as cell growth at 0.01 uM incubated for 48 hrs by sulforhodamine B assay relative to control
Assay type: functional
Details: read-out: Activity

| Compound | growth at 0.01 µM |
| --- | --- |
| CCc1ccccc1NC(=O)c1sc2nc3c(cc2c1N)C(=O)CCC3 | 91% |

Tested on: LOX IMVI
Assay: Growth inhibition of human LOX IMVI cells assessed as cell growth at 0.01 uM incubated for 48 hrs by sulforhodamine B assay relative to control
Assay type: functional
Details: read-out: Activity

| Compound | growth at 0.01 µM |
| --- | --- |
| CCc1ccccc1NC(=O)c1sc2nc3c(cc2c1N)C(=O)CCC3 | 97% |

Tested on: SK-MEL-2
Assay: Growth inhibition of human SK-MEL-2 cells assessed as cell growth at 0.01 uM incubated for 48 hrs by sulforhodamine B assay relative to control
Assay type: functional
Details: read-out: Activity

| Compound | growth at 0.01 µM |
| --- | --- |
| CCc1ccccc1NC(=O)c1sc2nc3c(cc2c1N)C(=O)CCC3 | 108% |

Tested on: OVCAR-5
Assay: Growth inhibition of human OVCAR-5 cells assessed as cell growth at 0.01 uM incubated for 48 hrs by sulforhodamine B assay relative to control
Assay type: functional
Details: read-out: Activity

| Compound | growth at 0.01 µM |
| --- | --- |
| CCc1ccccc1NC(=O)c1sc2nc3c(cc2c1N)C(=O)CCC3 | 84% |

Tested on: SK-OV-3
Assay: Growth inhibition of human SK-OV-3 cells assessed as cell growth at 0.01 uM incubated for 48 hrs by sulforhodamine B assay relative to control
Assay type: functional
Details: read-out: Activity

| Compound | growth at 0.01 µM |
| --- | --- |
| CCc1ccccc1NC(=O)c1sc2nc3c(cc2c1N)C(=O)CCC3 | 104% |

Tested on: 786-0
Assay: Growth inhibition of human 786-0 cells assessed as cell growth at 0.01 uM incubated for 48 hrs by sulforhodamine B assay relative to control
Assay type: functional
Details: read-out: Activity
Summary of the method: (§1)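 NCI Developmental Therapeutics Program NCI60 panel. Compounds that were active in the 10 µM one-dose screen went on to dose–response testing. Growth at each concentration is expressed relative to untreated control (100%). GI50 (concentration giving 50% of maximal inhibition of proliferation) and TGI (concentration giving total growth inhibition) were derived from the curves.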

| Compound | growth at 0.01 µM |
| --- | --- |
| CCc1ccccc1NC(=O)c1sc2nc3c(cc2c1N)C(=O)CCC3 | 90% |

Tested on: CAKI-1
Assay: Growth inhibition of human CAKI-1 cells assessed as cell growth at 0.01 uM incubated for 48 hrs by sulforhodamine B assay relative to control
Assay type: functional
Details: read-out: Activity
Summary of the method: as §1

| Compound | growth at 0.01 µM |
| --- | --- |
| CCc1ccccc1NC(=O)c1sc2nc3c(cc2c1N)C(=O)CCC3 | 89% |

Tested on: NCI-H522
Assay: Growth inhibition of human NCI-H522 cells assessed as cell growth at 0.1 uM incubated for 48 hrs by sulforhodamine B assay relative to control
Assay type: functional
Details: read-out: Activity

| Compound | growth at 0.1 µM |
| --- | --- |
| CCc1ccccc1NC(=O)c1sc2nc3c(cc2c1N)C(=O)CCC3 | 88% |

Tested on: SF-268
Assay: Growth inhibition of human SF-268 cells assessed as cell growth at 0.1 uM incubated for 48 hrs by sulforhodamine B assay relative to control
Assay type: functional
Details: read-out: Activity

| Compound | growth at 0.1 µM |
| --- | --- |
| CCc1ccccc1NC(=O)c1sc2nc3c(cc2c1N)C(=O)CCC3 | 93% |

Tested on: SF-539
Assay: Growth inhibition of human SF-539 cells assessed as cell growth at 0.1 uM incubated for 48 hrs by sulforhodamine B assay relative to control
Assay type: functional
Details: read-out: Activity

| Compound | growth at 0.1 µM |
| --- | --- |
| CCc1ccccc1NC(=O)c1sc2nc3c(cc2c1N)C(=O)CCC3 | 93% |

Tested on: Malme-3M
Assay: Growth inhibition of human Malme-3M cells assessed as cell growth at 0.1 uM incubated for 48 hrs by sulforhodamine B assay relative to control
Assay type: functional
Details: read-out: Activity

| Compound | growth at 0.1 µM |
| --- | --- |
| CCc1ccccc1NC(=O)c1sc2nc3c(cc2c1N)C(=O)CCC3 | 84% |

Tested on: M14
Assay: Growth inhibition of human M14 cells assessed as cell growth at 0.1 uM incubated for 48 hrs by sulforhodamine B assay relative to control
Assay type: functional
Details: read-out: Activity

| Compound | growth at 0.1 µM |
| --- | --- |
| CCc1ccccc1NC(=O)c1sc2nc3c(cc2c1N)C(=O)CCC3 | 78% |

Tested on: NCI/ADR-RES
Assay: Growth inhibition of human NCI/ADR-RES cells assessed as cell growth at 0.1 uM incubated for 48 hrs by sulforhodamine B assay relative to control
Assay type: functional
Details: read-out: Activity

| Compound | growth at 0.1 µM |
| --- | --- |
| CCc1ccccc1NC(=O)c1sc2nc3c(cc2c1N)C(=O)CCC3 | 88% |

Tested on: 786-0
Assay: Growth inhibition of human 786-0 cells assessed as cell growth at 0.1 uM incubated for 48 hrs by sulforhodamine B assay relative to control
Assay type: functional
Details: read-out: Activity
Summary of the method: as §1

| Compound | growth at 0.1 µM |
| --- | --- |
| CCc1ccccc1NC(=O)c1sc2nc3c(cc2c1N)C(=O)CCC3 | 89% |

Tested on: CAKI-1
Assay: Growth inhibition of human CAKI-1 cells assessed as cell growth at 0.1 uM incubated for 48 hrs by sulforhodamine B assay relative to control
Assay type: functional
Details: read-out: Activity
Summary of the method: as §1

| Compound | growth at 0.1 µM |
| --- | --- |
| CCc1ccccc1NC(=O)c1sc2nc3c(cc2c1N)C(=O)CCC3 | 90% |

Tested on: DU-145
Assay: Growth inhibition of human DU-145 cells assessed as cell growth at 0.1 uM incubated for 48 hrs by sulforhodamine B assay relative to control
Assay type: functional
Details: read-out: Activity
Summary of the method: as §1

| Compound | growth at 0.1 µM |
| --- | --- |
| CCc1ccccc1NC(=O)c1sc2nc3c(cc2c1N)C(=O)CCC3 | 103% |

Tested on: K562
Assay: Growth inhibition of human K562 cells assessed as cell growth at 1 uM incubated for 48 hrs by sulforhodamine B assay relative to control
Assay type: functional
Details: read-out: Activity

| Compound | growth at 1 µM |
| --- | --- |
| CCc1ccccc1NC(=O)c1sc2nc3c(cc2c1N)C(=O)CCC3 | 22% |

Tested on: NCI-H226
Assay: Growth inhibition of human NCI-H226 cells assessed as cell growth at 1 uM incubated for 48 hrs by sulforhodamine B assay relative to control
Assay type: functional
Details: read-out: Activity

| Compound | growth at 1 µM |
| --- | --- |
| CCc1ccccc1NC(=O)c1sc2nc3c(cc2c1N)C(=O)CCC3 | 63% |

Tested on: U-251
Assay: Growth inhibition of human U-251 cells assessed as cell growth at 1 uM incubated for 48 hrs by sulforhodamine B assay relative to control
Assay type: functional
Details: read-out: Activity

| Compound | growth at 1 µM |
| --- | --- |
| CCc1ccccc1NC(=O)c1sc2nc3c(cc2c1N)C(=O)CCC3 | 33% |

Tested on: OVCAR-3
Assay: Growth inhibition of human OVCAR-3 cells assessed as cell growth at 1 uM incubated for 48 hrs by sulforhodamine B assay relative to control
Assay type: functional
Details: read-out: Activity

| Compound | growth at 1 µM |
| --- | --- |
| CCc1ccccc1NC(=O)c1sc2nc3c(cc2c1N)C(=O)CCC3 | 12% |

Tested on: UO-31
Assay: Growth inhibition of human UO-31 cells assessed as cell growth at 1 uM incubated for 48 hrs by sulforhodamine B assay relative to control
Assay type: functional
Details: read-out: Activity

| Compound | growth at 1 µM |
| --- | --- |
| CCc1ccccc1NC(=O)c1sc2nc3c(cc2c1N)C(=O)CCC3 | 50% |

Tested on: Malme-3M
Assay: Growth inhibition of human Malme-3M cells assessed as cell growth at 100 uM incubated for 48 hrs by sulforhodamine B assay relative to control
Assay type: functional
Details: read-out: Activity

| Compound | growth at 100 µM |
| --- | --- |
| CCc1ccccc1NC(=O)c1sc2nc3c(cc2c1N)C(=O)CCC3 | -5% |

Tested on: OVCAR-5
Assay: Growth inhibition of human OVCAR-5 cells assessed as cell growth at 100 uM incubated for 48 hrs by sulforhodamine B assay relative to control
Assay type: functional
Details: read-out: Activity

| Compound | growth at 100 µM |
| --- | --- |
| CCc1ccccc1NC(=O)c1sc2nc3c(cc2c1N)C(=O)CCC3 | 7% |

Tested on: SN12C
Assay: Growth inhibition of human SN12C cells assessed as cell growth at 100 uM incubated for 48 hrs by sulforhodamine B assay relative to control
Assay type: functional
Details: read-out: Activity

| Compound | growth at 100 µM |
| --- | --- |
| CCc1ccccc1NC(=O)c1sc2nc3c(cc2c1N)C(=O)CCC3 | 22% |

Tested on: TK-10
Assay: Growth inhibition of human TK-10 cells assessed as cell growth at 100 uM incubated for 48 hrs by sulforhodamine B assay relative to control
Assay type: functional
Details: read-out: Activity

| Compound | growth at 100 µM |
| --- | --- |
| CCc1ccccc1NC(=O)c1sc2nc3c(cc2c1N)C(=O)CCC3 | 13% |

Tested on: HOP-92
Assay: Growth inhibition of human HOP-92 cells incubated for 48 hrs by sulforhodamine B assay
Assay type: functional
Details: not given
Summary of the method: (§2)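 NCI60 panel at the NCI Developmental Therapeutics Program. Only compounds active in the 10 µM screen went to dose-response testing. GI50, the concentration giving 50% of maximal inhibition of proliferation, and TGI, the concentration giving total growth inhibition, were derived from the dose-response curves.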

| Compound | LC50 (concentration killing 50% of the starting cells) | TGI |
| --- | --- | --- |
| CCc1ccccc1NC(=O)c1sc2nc3c(cc2c1N)C(=O)CCC3 | > 100 µM | ≥ 100 µM |

Tested on: NCI-H460
Assay: Growth inhibition of human NCI-H460 cells incubated for 48 hrs by sulforhodamine B assay
Assay type: functional
Details: not given
Summary of the method: as §2

| Compound | GI50 | LC50 | TGI |
| --- | --- | --- | --- |
| CCc1ccccc1NC(=O)c1sc2nc3c(cc2c1N)C(=O)CCC3 | 0.345 µM | > 100 µM | > 100 µM |

Tested on: HCC 2998
Assay: Growth inhibition of human HCC 2998 cells incubated for 48 hrs by sulforhodamine B assay
Assay type: functional
Details: not given

| Compound | GI50 | TGI |
| --- | --- | --- |
| CCc1ccccc1NC(=O)c1sc2nc3c(cc2c1N)C(=O)CCC3 | 1.43 µM | > 100 µM |

Same assay, conditions: read-out: LC50 (the source's name)

| Compound | CC50 |
| --- | --- |
| CCc1ccccc1NC(=O)c1sc2nc3c(cc2c1N)C(=O)CCC3 | > 100 µM |

Tested on: U-251
Assay: Growth inhibition of human U-251 cells incubated for 48 hrs by sulforhodamine B assay
Assay type: functional
Details: not given
Summary of the method: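 NCI DTP 60-line human tumour panel. Dose-response curves were run only for ligands active in the initial 10 µM screen. GI50 (concentration giving 50% of maximal inhibition of proliferation) and TGI (concentration giving total growth inhibition) were derived from these curves.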

| Compound | GI50 | LC50 (concentration killing 50% of cells) | TGI |
| --- | --- | --- | --- |
| CCc1ccccc1NC(=O)c1sc2nc3c(cc2c1N)C(=O)CCC3 | 0.499 µM | > 100 µM | 29.1 µM |

Tested on: Malme-3M
Assay: Growth inhibition of human Malme-3M cells incubated for 48 hrs by sulforhodamine B assay
Assay type: functional
Details: not given
Summary of the method: as §2

| Compound | GI50 | LC50 | TGI |
| --- | --- | --- | --- |
| CCc1ccccc1NC(=O)c1sc2nc3c(cc2c1N)C(=O)CCC3 | 26.2 µM | > 100 µM | ≥ 100 µM |

Tested on: M14
Assay: Growth inhibition of human M14 cells incubated for 48 hrs by sulforhodamine B assay
Assay type: functional
Details: not given
Summary of the method: as §2

| Compound | GI50 | LC50 (concentration killing 50% of cells) | TGI |
| --- | --- | --- | --- |
| CCc1ccccc1NC(=O)c1sc2nc3c(cc2c1N)C(=O)CCC3 | 0.291 µM | > 100 µM | > 100 µM |
